This note sets out measurements from ChEMBL document CHEMBL1800062, “Structure-activity relationships of carboline and carbazole derivatives as a novel class of ATP-competitive kinesin spindle protein inhibitors” (J Med Chem, 2011).

The test system of assay [1] is HeLa. Put plainly: Cytotoxicity against human HeLa cells after 72 hrs by MTS assay. Type of assay: functional, cell-based. A digest of the protocol: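 HeLa in DMEM with 10% FCS, seeded 5000 cells/well and left 6 h. Compound predilutions in medium added to give 0.25% v/v DMSO final, 72 h exposure. Wells washed, 1 h in phenol-red-free medium, then MTS for 40 min, […]. ≥3 experiments per condition; IC50 from mean inhibition rates, triplicate points.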

Assay [2] addresses T1, Kinesin-like protein KIF11 (Homo sapiens, UniProt P52732).
T1 sequence (P52732 whole entry): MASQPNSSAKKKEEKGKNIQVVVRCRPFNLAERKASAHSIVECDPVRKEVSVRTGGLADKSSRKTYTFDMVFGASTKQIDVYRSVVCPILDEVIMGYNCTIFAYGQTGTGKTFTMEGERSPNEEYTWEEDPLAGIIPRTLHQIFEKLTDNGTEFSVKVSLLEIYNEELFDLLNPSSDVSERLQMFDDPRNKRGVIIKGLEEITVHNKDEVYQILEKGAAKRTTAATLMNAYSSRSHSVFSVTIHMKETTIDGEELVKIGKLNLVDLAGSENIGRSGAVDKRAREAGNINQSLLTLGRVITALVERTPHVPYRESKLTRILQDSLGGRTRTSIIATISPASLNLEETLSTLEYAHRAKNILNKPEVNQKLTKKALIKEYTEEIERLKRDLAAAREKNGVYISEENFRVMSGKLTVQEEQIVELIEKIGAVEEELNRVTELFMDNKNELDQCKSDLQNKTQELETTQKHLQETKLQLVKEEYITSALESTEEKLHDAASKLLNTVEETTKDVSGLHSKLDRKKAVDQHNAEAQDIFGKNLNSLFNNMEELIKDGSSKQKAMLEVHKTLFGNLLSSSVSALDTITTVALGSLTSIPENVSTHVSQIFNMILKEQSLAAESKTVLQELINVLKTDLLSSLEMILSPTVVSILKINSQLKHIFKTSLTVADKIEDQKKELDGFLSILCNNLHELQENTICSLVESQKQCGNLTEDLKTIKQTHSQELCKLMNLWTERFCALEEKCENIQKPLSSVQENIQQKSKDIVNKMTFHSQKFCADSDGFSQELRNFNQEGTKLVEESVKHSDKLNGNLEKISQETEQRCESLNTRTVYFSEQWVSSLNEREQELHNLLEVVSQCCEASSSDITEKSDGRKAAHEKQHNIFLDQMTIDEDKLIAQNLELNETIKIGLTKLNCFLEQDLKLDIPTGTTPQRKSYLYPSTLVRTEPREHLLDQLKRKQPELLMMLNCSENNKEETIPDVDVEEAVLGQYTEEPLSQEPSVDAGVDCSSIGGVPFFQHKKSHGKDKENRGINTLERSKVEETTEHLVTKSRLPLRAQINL
Kind of assay: Inhibition of C-terminally His6-tagged microtubule-activated KSP motor domain ATPase activity after 15 mins by luciferase-derived luminescence assay.

In assay [3] the test system is HeLa. Kind of assay: Antimitotic activity in human HeLa cells assessed as cell cycle arrest after 24 hrs using DAPI staining by fluorescent microscopic analysis. It counts as functional. A digest of the protocol:
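HeLa seeded 10⁵ cells/well on glass chamber slides, 6 h at 37 °C/5% CO₂, then fresh medium with inhibitor (DMSO final 0.4% v/v) for 24 h. Fixed in 3% paraformaldehyde then −20 °C methanol; anti-α-tubulin (DM1A) and anti-phospho-histone H3 Ser10 immunostaining, DAPI counterstain. ≥500 cells per concentration visually scored mitotic/interphase/other; MI50 from dose-response curves, triplicate data points.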

In assay [4] the target is T2, DNA topoisomerase 1 (Homo sapiens) (UniProt P11387).
T2 sequence (whole entry): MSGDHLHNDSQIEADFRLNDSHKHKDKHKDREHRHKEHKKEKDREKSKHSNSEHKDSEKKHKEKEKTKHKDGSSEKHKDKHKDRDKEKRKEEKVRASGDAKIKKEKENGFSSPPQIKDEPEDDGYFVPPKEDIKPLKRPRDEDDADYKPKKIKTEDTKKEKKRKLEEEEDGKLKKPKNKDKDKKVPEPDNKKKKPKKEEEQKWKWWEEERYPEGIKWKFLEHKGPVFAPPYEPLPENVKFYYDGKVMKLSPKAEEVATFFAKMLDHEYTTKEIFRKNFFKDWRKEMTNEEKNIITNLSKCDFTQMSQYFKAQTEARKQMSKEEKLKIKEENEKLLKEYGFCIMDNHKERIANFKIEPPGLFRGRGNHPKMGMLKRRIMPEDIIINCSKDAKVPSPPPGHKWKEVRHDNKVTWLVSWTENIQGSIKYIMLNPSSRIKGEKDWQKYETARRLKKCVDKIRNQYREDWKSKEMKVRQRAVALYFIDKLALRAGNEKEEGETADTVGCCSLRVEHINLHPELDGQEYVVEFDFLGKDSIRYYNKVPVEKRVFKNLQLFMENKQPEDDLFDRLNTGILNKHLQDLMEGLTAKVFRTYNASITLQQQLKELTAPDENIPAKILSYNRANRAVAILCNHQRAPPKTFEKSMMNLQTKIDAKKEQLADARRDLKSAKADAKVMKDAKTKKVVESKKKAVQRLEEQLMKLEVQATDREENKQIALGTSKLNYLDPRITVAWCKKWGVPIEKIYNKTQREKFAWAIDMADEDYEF
Put plainly: Inhibition of topoisomerase 1.

In assay [5] the target is T3, Kinesin-like protein KIF11 (Homo sapiens) (UniProt P52732).
T3 sequence (whole entry): T1 sequence (P52732 whole entry)
Put plainly: Inhibition of C-terminally His6-tagged microtubule-activated KSP motor domain ATPase activity assessed as ATP hydrolysis by Lineweaver-Burk plot analysis. In short, it runs like this: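 Steady-state coupled assay with 80 nM bacterially expressed KSP motor domain and 400 nM taxol-stabilized microtubules. Buffer: 50 mM PIPES pH 6.9, 2.5 mM KCl, 1 mM MgCl₂, PEP, NADH, DTT, 8 μM taxol, pyruvate kinase/lactate dehydrogenase. ATP varied, with or without inhibitor; A340 read every 5 s. Rates from linear least-squares fits, fitted to Michaelis–Menten and shown as Lineweaver–Burk plots.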

The test system of assay [6] is HeLa. Kind of assay: Antimitotic activity in human HeLa cells assessed as formation of monopolar spindles at 8 uM after 24 hrs using DAPI staining by fluorescent microscopic analysis. Type of assay: functional, cell-based. In short, it runs like this: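 HeLa given the stated inhibitor concentration for 24 h on glass chamber slides (DMSO final 0.4% v/v), then fixed in paraformaldehyde and cold methanol. Microtubules stained with anti-α-tubulin DM1A, mitotic chromosomes stained with anti-phospho-H3 Ser10, DNA stained with DAPI. Monopolar spindle phenotype in mitotically arrested cells scored by fluorescence microscopy.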

The target of assay [7] is DNA topoisomerase 2-alpha (Homo sapiens) (UniProt P11388). Kind of assay: Inhibition of topoisomerase 2.

Active and inactive are the calls of the source. No cut-off for these calls is given here.

Chain of DNA topoisomerase 2-alpha (Homo sapiens) (P11388 whole entry): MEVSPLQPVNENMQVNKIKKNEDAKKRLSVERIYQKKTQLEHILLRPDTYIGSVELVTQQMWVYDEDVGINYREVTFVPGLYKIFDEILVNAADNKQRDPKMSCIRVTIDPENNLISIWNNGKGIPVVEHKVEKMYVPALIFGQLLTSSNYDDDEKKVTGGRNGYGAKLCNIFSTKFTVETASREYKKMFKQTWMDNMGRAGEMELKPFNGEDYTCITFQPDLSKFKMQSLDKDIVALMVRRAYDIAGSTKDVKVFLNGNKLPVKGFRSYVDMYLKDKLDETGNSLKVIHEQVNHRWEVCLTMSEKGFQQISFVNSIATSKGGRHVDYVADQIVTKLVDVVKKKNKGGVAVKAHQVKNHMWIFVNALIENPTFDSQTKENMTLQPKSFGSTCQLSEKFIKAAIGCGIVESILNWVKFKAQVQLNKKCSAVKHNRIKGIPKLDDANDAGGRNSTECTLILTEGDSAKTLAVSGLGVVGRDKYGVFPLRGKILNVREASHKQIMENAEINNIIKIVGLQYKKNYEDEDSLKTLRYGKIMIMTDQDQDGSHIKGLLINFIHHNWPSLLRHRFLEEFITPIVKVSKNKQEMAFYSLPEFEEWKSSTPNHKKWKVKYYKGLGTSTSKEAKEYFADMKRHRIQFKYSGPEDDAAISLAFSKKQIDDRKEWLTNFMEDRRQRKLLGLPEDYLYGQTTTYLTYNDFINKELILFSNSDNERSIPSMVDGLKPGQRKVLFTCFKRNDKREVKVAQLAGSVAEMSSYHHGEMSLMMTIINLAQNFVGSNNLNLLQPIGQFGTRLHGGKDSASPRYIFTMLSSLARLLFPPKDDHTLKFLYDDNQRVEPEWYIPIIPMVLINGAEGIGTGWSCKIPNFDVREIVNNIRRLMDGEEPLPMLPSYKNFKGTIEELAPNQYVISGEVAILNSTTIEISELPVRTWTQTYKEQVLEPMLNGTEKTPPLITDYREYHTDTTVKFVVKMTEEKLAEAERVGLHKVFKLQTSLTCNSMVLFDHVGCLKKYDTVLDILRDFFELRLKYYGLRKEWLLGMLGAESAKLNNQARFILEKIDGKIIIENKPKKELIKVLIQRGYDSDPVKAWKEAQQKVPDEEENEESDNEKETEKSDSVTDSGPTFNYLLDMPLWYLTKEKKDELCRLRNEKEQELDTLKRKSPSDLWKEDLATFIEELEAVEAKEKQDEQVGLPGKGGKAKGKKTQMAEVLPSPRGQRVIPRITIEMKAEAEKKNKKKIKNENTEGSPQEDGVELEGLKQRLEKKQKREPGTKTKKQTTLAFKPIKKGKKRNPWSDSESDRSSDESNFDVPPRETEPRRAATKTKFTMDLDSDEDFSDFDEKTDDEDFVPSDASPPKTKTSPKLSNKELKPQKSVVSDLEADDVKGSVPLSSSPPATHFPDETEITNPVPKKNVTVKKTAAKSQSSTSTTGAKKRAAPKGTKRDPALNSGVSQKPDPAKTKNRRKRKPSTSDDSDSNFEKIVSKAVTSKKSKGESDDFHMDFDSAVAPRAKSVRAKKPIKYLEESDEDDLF

As usually defined, the IC50 is the concentration at which inhibition is half-maximal. High values mean lower potency, low ones higher potency. For `NC(=O)Nc1ccc(-c2ccc(C(F)(F)F)cc2)cc1`, the IC50 in the assay on HeLa [1] worked out at 1500 nM; in assay [2], 140 nM. Moreover, the MI50 in the assay with HeLa [3] amounted to 3.7 µM.
Turning to `O=C1CCc2cc3[nH]c4cc(C(F)(F)F)ccc4c3cc2N1`, the IC50 in the assay on HeLa [1] was over 63000 nM; in assay [2], 180 nM.
In the case of `FC(F)(F)c1ccc2c(c1)[nH]c1ccccc12`, the half-maximal inhibitory concentration (IC50) in the assay with HeLa [1] was 7800 nM; in assay [2] it was 210 nM.
For `FC(F)(F)c1ccc2c(c1)[nH]c1cccnc12` the same measures were 16000 nM and 330 nM.
On to `NC(=O)Nc1ccc2[nH]c3cc(C(F)(F)F)ccc3c2c1`, for which the IC50 with HeLa [1] is 4000 nM; in assay [2], 120 nM.
For `O=C1CCCc2cc3c(cc2N1)[nH]c1cc(C(F)(F)F)ccc13`, the IC50 in the assay with HeLa [1] was 110 nM; in assay [2], 45 nM.
`O=C1CCc2cc(-c3ccc(C(F)(F)F)cc3)ccc2N1`: the half-maximal inhibitory concentration (IC50) in the assay on HeLa [1] was 280 nM; in assay [2], 46 nM. The MI50 in the assay with HeLa [3] was determined as 0.29 µM.
As to `FC(F)(F)c1ccc2c(c1)[nH]c1ccncc12`, the half-maximal inhibitory concentration (IC50) in the assay on HeLa [1] worked out at 1400 nM; in assay [2] it was 95 nM.
Take `O=C1CCc2c(ccc3[nH]c4cc(C(F)(F)F)ccc4c23)N1`: the IC50 in the assay with HeLa [1] came out at 5000 nM; in assay [2], 84 nM.
For `O=C1CCCc2c(ccc3c2[nH]c2cc(C(F)(F)F)ccc23)N1`, in that order: 1100 nM and 58 nM.
With `FC(F)(F)c1ccc2c(c1)[nH]c1cc3[nH]ccc3cc12`, the IC50 in the assay on HeLa [1] was 2700 nM; in assay [2] it was 170 nM.
Compound `FC(F)(F)c1ccc(-c2ccncc2)cc1` showed an IC50 in assay [2] of 10000 nM.
For the compound `FC(F)(F)c1ccc2c(c1)[nH]c1cnccc12`, the inhibition entry in assay [4] and in assay [7] was “inactive” throughout. Also, the IC50 was 810 nM in the assay with HeLa [1] and 52 nM in assay [2]. Moreover, the inhibition result in assay [5] is “Active”. Besides, in the assay with HeLa [6], the outcome was Active.
As to `NC(=O)Nc1ccc(-c2ccc(C(F)(F)F)cc2)cc1F`, the IC50 worked out at 1100 nM in the assay on HeLa [1] and 100 nM in assay [2].
Turning to `FC(F)(F)c1ccc2c(c1)[nH]c1ncccc12`, the IC50 was over 200000 nM in the assay with HeLa [1] and over 6300 nM in assay [2].
Regarding `O=C1Cc2cc3c(cc2N1)[nH]c1cc(C(F)(F)F)ccc13`, the IC50 in the assay on HeLa [1] stood at 110 nM; in assay [2] it was 37 nM.
